One compound from ChEMBL document CHEMBL2331235, “Solphenazines A-F, glycosylated phenazines from Streptomyces sp. strain DL-93” (J Nat Prod, 2013) can be followed below.

Active and inactive are the calls of the source. The calls are words filed in the database; no cut-off is given here.

Usually MIC stands for the lowest concentration that inhibits growth of the organism. Usually EC50 stands for the concentration that produces a half-maximal response.

For one assay, the system named is Enterococcus faecalis. Description: Antimicrobial activity against vancomycin-resistant Enterococcus faecalis ATCC 51299 by microbroth dilution assay. Type of assay: functional.
Assay [1] deals with Escherichia coli. The assay can be described thus: Antimicrobial activity against Escherichia coli ATCC 25922 by microbroth dilution assay. Type of assay: functional. In general terms: In broth dilution the organism is exposed to a series of concentrations in liquid medium.
A further assay has as its system Bacillus spizizenii. Description: Antimicrobial activity against Bacillus subtilis ATCC 6633 by microbroth dilution assay. Type of assay: functional.
The test system of assay [2] is Streptomyces scabiei. The assay can be described thus: Antimicrobial activity against Streptomyces scabies LK 82 at 25 ug/disk after 2 days by disk diffusion assay. Type of assay: functional. In a few lines:
(§1)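 S. scabies grown 5 days in liquid ISP2, diluted 1:10 in molten ISP2 agar. Paper discs carrying 25 μg compound (applied in 20 μL methanol) were set on a thin agar layer and overlaid with 10 mL of the seeded agar (double-layer method). Plates were incubated 2 days at 30 °C, and inhibition zone diameters were measured.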
A general note: In agar diffusion tests the substance spreads into inoculated agar from a disc or well.

For assay [3], the target named is T1, Topoisomerase I (Bos taurus) (UniProt Q2HPH0).
T1 sequence (whole entry): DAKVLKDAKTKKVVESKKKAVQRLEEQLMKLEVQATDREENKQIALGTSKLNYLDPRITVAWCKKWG
The assay can be described thus: Inhibition of calf thymus topoisomerase-1-mediated supercoiled plasmid DNA relaxation after 15 mins by agarose gel electrophoresis. The procedure, abridged:
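Calf thymus Topo I (0.5 unit) with negatively supercoiled pBR322 (0.3 μg) in 50 mM Tris-HCl pH 7.5, 1 mM MgCl2, 0.5 mM DTT and 50 μg/mL BSA. Camptothecin was the control. Reactions ran 15 min at 37 °C and were stopped on ice with an EDTA/sarkosyl loading dye. Relaxed versus supercoiled DNA was resolved by agarose gel, in duplicate.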

A further assay deals with Candida albicans. The assay can be described thus: Antimicrobial activity against Candida albicans ATCC 10231 by microbroth dilution assay. Type of assay: functional.
The subject of a further assay is Klebsiella pneumoniae. Description: Antimicrobial activity against Klebsiella pneumoniae ATCC 13883 by microbroth dilution assay. The class given is functional.
The target in assay [4] is T1, Topoisomerase I (Bos taurus). Description: Inhibition of calf thymus topoisomerase-1-mediated DNA intercalation using relaxed pBR322 after 15 mins. The procedure, abridged: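 Unwinding (intercalation) assay: relaxed pBR322 (0.3 μg) with 1 unit calf thymus Topo I in 50 mM Tris-HCl pH 7.5, 1 mM MgCl2, 0.5 mM DTT and 50 μg/mL BSA. Compound was added in DMSO, with ethidium bromide as control. After 15 min at 37 °C, reactions were treated with SDS and proteinase K and phenol-extracted. DNA was run on 1.2% agarose in TAE, and supercoiled DNA was quantified after staining.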

In assay [5] the test system is Escherichia coli. Description: Inhibition of Escherichia coli topoisomerase-2-mediated DNA cleavage after 15 mins by agarose gel electrophoresis.
Assay [6] can be described thus: Cytotoxicity against human […] cells after 72 hrs by MTT assay. Type of assay: functional, cell-based. In a few lines:
(§2)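 Vero cells in MEM and HCT-116 cells in RPMI, each with 10% FBS, 1% penicillin–streptomycin and 1% Glutamax. Cells were seeded at 3.0 × 10^4 per well and left to adhere overnight. Medium was replaced, and compounds in DMSO were added to a final 150–0.1 μM. Cells were incubated 72 h at 37 °C in 4.5% CO2 (humidified), then viability was read by MTT.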

Another assay deals with Staphylococcus aureus. Description: Antimicrobial activity against methicillin-resistant Staphylococcus aureus ATCC 43300 by microbroth dilution assay. The class given is functional.
Another assay concerns Pseudomonas aeruginosa. Description: Antimicrobial activity against Pseudomonas aeruginosa ATCC 27853 by microbroth dilution assay. Type of assay: functional.
In the next assay the test system is Acinetobacter baumannii. The assay can be described thus: Antimicrobial activity against Acinetobacter baumannii ATCC 19606 by microbroth dilution assay. Conditions: ATCC 19606 = CIP 70.34 = JCM 6841. The class given is functional.
The next assay concerns Vero. The assay can be described thus: Cytotoxicity against African green monkey Vero cells after 72 hrs by MTT assay. Type of assay: cell-based. Conditions: Chlorocebus sabaeus. The procedure, abridged:
as §2
On the technique in general: Formazan colour is commonly taken as a measure of viable cells.

The target of assay [7] is DNA topoisomerase 2-alpha (Homo sapiens) (UniProt P11388). The assay can be described thus: Inhibition of topoisomerase-2 (unknown origin)-mediated DNA cleavage […] by agarose gel electrophoresis. The procedure, abridged: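 Human Topo II cleavage assay: 5 units enzyme with 0.3 μg kDNA in the decatenation buffer without potassium glutamate, with etoposide as control. Reactions ran 10 min at 37 °C, then SDS to 1% for 10 min, then 40 mM EDTA and 100 μg/mL proteinase K for 1 h at 50 °C. Products were run on ethidium-containing 1.2% agarose. Linear DNA was compared with and without compound, at least in duplicate.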
Sequence of DNA topoisomerase 2-alpha (Homo sapiens) (P11388 whole entry): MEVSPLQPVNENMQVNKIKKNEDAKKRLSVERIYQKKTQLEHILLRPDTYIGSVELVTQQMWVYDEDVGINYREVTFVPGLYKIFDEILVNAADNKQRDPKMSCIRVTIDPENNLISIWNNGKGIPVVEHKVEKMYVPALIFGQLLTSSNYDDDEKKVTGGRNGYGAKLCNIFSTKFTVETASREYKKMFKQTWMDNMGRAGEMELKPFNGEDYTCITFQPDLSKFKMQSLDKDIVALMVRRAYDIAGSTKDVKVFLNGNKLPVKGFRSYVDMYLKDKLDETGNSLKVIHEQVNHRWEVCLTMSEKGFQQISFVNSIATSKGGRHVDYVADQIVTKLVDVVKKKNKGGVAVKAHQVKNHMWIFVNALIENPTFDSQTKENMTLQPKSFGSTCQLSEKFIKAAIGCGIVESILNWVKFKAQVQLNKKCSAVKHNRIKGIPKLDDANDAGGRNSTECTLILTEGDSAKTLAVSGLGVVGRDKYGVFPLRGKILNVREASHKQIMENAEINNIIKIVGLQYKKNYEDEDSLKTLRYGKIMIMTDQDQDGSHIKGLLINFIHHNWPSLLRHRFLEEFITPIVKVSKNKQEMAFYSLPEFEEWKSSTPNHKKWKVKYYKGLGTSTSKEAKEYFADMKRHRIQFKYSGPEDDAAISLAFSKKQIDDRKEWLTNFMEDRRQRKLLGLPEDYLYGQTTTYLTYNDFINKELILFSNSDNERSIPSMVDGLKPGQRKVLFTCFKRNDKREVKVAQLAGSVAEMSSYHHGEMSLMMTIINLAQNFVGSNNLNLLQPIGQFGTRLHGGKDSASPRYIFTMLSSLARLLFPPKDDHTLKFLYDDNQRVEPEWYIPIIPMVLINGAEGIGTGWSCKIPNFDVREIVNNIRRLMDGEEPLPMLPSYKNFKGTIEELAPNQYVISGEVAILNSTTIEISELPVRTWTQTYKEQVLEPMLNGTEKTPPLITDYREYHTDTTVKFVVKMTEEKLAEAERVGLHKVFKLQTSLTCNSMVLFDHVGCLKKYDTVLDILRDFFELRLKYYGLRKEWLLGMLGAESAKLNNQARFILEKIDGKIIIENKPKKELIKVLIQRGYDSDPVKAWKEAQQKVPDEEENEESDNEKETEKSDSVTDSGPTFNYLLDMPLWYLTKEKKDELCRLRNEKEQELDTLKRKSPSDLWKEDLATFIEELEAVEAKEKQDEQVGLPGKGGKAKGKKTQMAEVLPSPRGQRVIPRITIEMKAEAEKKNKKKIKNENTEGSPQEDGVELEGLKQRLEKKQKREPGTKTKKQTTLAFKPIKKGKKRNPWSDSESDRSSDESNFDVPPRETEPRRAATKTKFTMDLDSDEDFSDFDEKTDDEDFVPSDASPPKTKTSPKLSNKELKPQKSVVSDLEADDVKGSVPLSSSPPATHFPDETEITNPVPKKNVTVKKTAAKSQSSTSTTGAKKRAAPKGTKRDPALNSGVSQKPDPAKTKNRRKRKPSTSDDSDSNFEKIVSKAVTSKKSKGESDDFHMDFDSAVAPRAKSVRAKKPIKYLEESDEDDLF

Assay [8] deals with T2, DNA topoisomerase 1 (Homo sapiens) (UniProt P11387).
T2 sequence (whole entry): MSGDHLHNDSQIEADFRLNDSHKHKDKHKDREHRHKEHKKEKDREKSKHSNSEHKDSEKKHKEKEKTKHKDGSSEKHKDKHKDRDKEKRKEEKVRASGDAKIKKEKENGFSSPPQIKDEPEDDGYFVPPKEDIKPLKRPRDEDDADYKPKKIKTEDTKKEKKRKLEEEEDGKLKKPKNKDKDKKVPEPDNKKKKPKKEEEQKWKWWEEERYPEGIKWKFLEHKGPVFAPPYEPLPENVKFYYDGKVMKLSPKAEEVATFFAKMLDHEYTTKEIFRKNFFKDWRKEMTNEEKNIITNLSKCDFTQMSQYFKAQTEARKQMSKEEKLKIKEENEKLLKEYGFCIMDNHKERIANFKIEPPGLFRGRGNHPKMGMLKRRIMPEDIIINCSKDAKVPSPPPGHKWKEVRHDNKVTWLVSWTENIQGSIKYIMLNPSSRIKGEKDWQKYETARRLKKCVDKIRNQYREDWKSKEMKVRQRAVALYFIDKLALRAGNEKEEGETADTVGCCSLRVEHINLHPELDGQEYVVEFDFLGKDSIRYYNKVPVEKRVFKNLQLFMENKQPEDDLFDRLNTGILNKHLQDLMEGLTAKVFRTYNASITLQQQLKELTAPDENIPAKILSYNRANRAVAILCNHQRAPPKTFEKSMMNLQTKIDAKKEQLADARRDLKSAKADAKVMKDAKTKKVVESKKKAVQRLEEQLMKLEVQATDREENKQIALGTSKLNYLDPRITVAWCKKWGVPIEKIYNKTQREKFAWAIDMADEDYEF
The assay can be described thus: Inhibition of topoisomerase-1 (unknown origin)-mediated DNA cleavage after 15 mins by agarose gel electrophoresis. The procedure, abridged: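 Topo I cleavage assay: 2 units Topo I with 0.3 μg pBR322 in the unwinding buffer, with camptothecin as control. Reactions ran 10 min at 37 °C, then SDS to 1% for 10 min, then 40 mM EDTA and 100 μg/mL proteinase K for 15 min at 37 °C. DNA was phenol-extracted and run on 1.2% agarose containing 0.5 μg/mL ethidium bromide. Nicked DNA was compared with and without compound, at least in duplicate.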

In the next assay the test system is Cryptococcus neoformans. The assay can be described thus: Antimicrobial activity against Cryptococcus neoformans ATCC 66031 by microbroth dilution assay. Type of assay: functional.
Assay [9] concerns Streptomyces scabiei. Description: Antimicrobial activity against Streptomyces scabies NRRL B 2795 at 25 ug/disk after 2 days by disk diffusion assay. The class given is functional. The procedure, abridged: as §1

With `C[C@@H]1O[C@@H](OC(=O)c2cccc3nc4c(C(=O)O[C@@H]5O[C@@H](C)[C@H](O)[C@@H](O)[C@H]5O)cccc4nc23)[C@H](O)[C@H](O)[C@H]1O` [SOPHENAZINE A], the MIC in the assay on Enterococcus faecalis, against Escherichia coli [1], in the assay on Bacillus spizizenii, in the assay with Candida albicans, in the assay with Klebsiella pneumoniae and in the assay with Staphylococcus aureus was greater than 25 µg/mL throughout. In addition, the MIC in the assay on Pseudomonas aeruginosa, in the assay on Acinetobacter baumannii and in the assay with Cryptococcus neoformans was greater than 25 µg/mL throughout. Also, the result in the assay with Streptomyces scabiei [2] and with Streptomyces scabiei [9] was inactive. Besides, the inhibition result (in assay [3]; in assay [4]; in the assay on Escherichia coli [5]; in [7]; in assay [8]) was “inactive” in each case. For the same compound, the half-maximal effective concentration (EC50) in assay [6] is 18 µM; in the assay with Vero, 84 µM.
